# Measurements published in ChEMBL document CHEMBL4354843, “Structure-Based Design of a Potent and Selective Covalent Inhibitor for SRC Kinase That Targets a P-Loop Cysteine” (J Med Chem, 2020).
# Calls of active or inactive are those of the source. The rule behind the calls is not given here.
# Assays:
# [1] = biological target: Mitogen-activated protein kinase; ERK1/ERK2 (Homo sapiens) (UniProt P27361+P28482); test: Inhibition of ERK1/2 in human NCI-H1975 cells assessed as blocking of ERK1/2 pulldown at 1 uM in presence of TL13-68 incubated for 2 hrs by Western blot analysis; format: cell-based
# Outline: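 H1975 or HCC827 cells treated with 1 μM compound or DMSO for 2 h, rinsed twice in cold PBS, and lysed in M-PER with protease/phosphatase inhibitors. Lysate rocked overnight at 4 °C with 1 μM TL13-68, then streptavidin pulldown with five cold washes. Bound kinases detected by Western blot. Two independent experiments.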
# [2] = biological target: Serine/threonine-protein kinase BRSK1 (Homo sapiens) (UniProt Q8TDC3); test: Binding affinity to wild-type human partial length BRSK1 (M1 to E754 residues) expressed in bacterial expression system assessed as residual binding level at 1 uM by Kinomescan method relative to control
# [3] = biological target: Dual specificity protein kinase CLK2 (Homo sapiens) (UniProt P49760); test: Binding affinity to wild-type human partial length CLK2 (D144 to R498 residues) expressed in bacterial expression system assessed as residual binding level at 1 uM by Kinomescan method relative to control
# [4] = biological target: Casein kinase II subunit alpha (Homo sapiens) (UniProt P68400); test: Binding affinity to wild-type human full length CSNK2A1 (M1 to Q391 residues) expressed in mammalian expression system assessed as residual binding level at 1 uM by Kinomescan method relative to control
# Outline: (§1)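 KinomeScan, an active site-directed competition binding panel of 468 kinases. The test compound was at 1 μM. The readout is remaining kinase binding as a percentage of the DMSO control. Scores above 35% were treated as weak binding and not listed.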
# [5] = biological target: Megakaryocyte-associated tyrosine-protein kinase (Homo sapiens) (UniProt P42679); test: Binding affinity to wild-type human full length CTK (M43 to P508 residues) expressed in mammalian expression system assessed as residual binding level at 1 uM by Kinomescan method relative to control
# Outline: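 Active-site-directed KinomeScan competition binding panel covering 468 kinases, compound tested at 1 μM. Each readout is the kinase signal remaining with compound, expressed as a percentage of the DMSO control. […]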
# [6] = biological target: Death-associated protein kinase 1 (Homo sapiens) (UniProt P53355); test: Binding affinity to wild-type human partial length DAPK1 (M1 to F296 residues) expressed in bacterial expression system assessed as residual binding level at 1 uM by Kinomescan method relative to control
# [7] = biological target: Myotonin-protein kinase (Homo sapiens) (UniProt Q09013); test: Binding affinity to wild-type human partial length DMPK (V47 to V415 residues) expressed in bacterial expression system assessed as residual binding level at 1 uM by Kinomescan method relative to control
# [8] = biological target: Epidermal growth factor receptor (Homo sapiens) (UniProt P00533); test: Binding affinity to wild-type human partial length EGFR (R669 to V1011 residues) expressed in bacterial expression system assessed as residual binding level at 1 uM by Kinomescan method relative to control
# [9] = biological target: Mitogen-activated protein kinase 6 (Homo sapiens) (UniProt Q16659); test: Binding affinity to wild-type human partial length ERK3 (M1 to P413 residues) expressed in bacterial expression system assessed as residual binding level at 1 uM by Kinomescan method relative to control
# [10] = biological target: Mitogen-activated protein kinase 4 (Homo sapiens) (UniProt P31152); test: Binding affinity to wild-type human partial length ERK4 (M1 to L365 residues) expressed in bacterial expression system assessed as residual binding level at 1 uM by Kinomescan method relative to control
# [11] = biological target: Tyrosine-protein kinase FRK (Homo sapiens) (UniProt P42685); test: Binding affinity to wild-type human partial length FRK (A215 to F503 residues) expressed in bacterial expression system assessed as residual binding level at 1 uM by Kinomescan method relative to control
# Outline: (§2)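 Active-site-directed competition binding panel of 468 kinases (KinomeScan), compound at 1 μM. The read-out is kinase remaining bound, given as a percentage of the DMSO control. […]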
# [12] = biological target: Homeodomain-interacting protein kinase 1 (Homo sapiens) (UniProt Q86Z02); test: Binding affinity to wild-type human partial length HIPK1 (M146 to I555 residues) expressed in mammalian expression system assessed as residual binding level at 1 uM by Kinomescan method relative to control
# [13] = biological target: Interleukin-1 receptor-associated kinase 4 (Homo sapiens) (UniProt Q9NWZ3); test: Binding affinity to wild-type human partial length IRAK4 (M1 to S460 residues) expressed in mammalian expression system assessed as residual binding level at 1 uM by Kinomescan method relative to control
# [14] = system: Mast/stem cell growth factor receptor Kit (Homo sapiens), P10721 [D816H]; test: Binding affinity to human partial length KIT D816H mutant (I571 to D952 residues) expressed in mammalian expression system assessed as residual binding level at 1 uM by Kinomescan method relative to control
# Outline: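 KinomeScan active site-directed competition binding panel (468 kinases), compound tested at 1 μM. Result expressed as remaining kinase signal versus DMSO control (percent of control).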
# [15] = biological target: Mitogen-activated protein kinase kinase kinase 2 (Homo sapiens) (UniProt Q9Y2U5); test: Binding affinity to wild-type human partial length MAP3K2 (S315 to H619 residues) expressed in mammalian expression system assessed as residual binding level at 1 uM by Kinomescan method relative to control; outline: as §2
# [16] = biological target: Serine/threonine-protein kinase NLK (Homo sapiens) (UniProt Q9UBE8); test: Binding affinity to wild-type human full length NLK (M13 to E527 residues) expressed in bacterial expression system assessed as residual binding level at 1 uM by Kinomescan method relative to control; outline: as §1
# [17] = biological target: Serine/threonine-protein kinase PLK3 (Homo sapiens) (UniProt Q9H4B4); test: Binding affinity to wild-type human partial length PLK3 (A42 to L334 residues) expressed in mammalian expression system assessed as residual binding level at 1 uM by Kinomescan method relative to control
# [18] = biological target: Protein kinase C theta type (Homo sapiens) (UniProt Q04759); test: Binding affinity to wild-type human partial length PRKCQ (L350 to S706 residues) expressed in bacterial expression system assessed as residual binding level at 1 uM by Kinomescan method relative to control; outline: as §2
# [19] = biological target: High affinity nerve growth factor receptor (Homo sapiens) (UniProt P04629); test: Binding affinity to wild-type human partial length TRKA (G475 to G790 residues) expressed in mammalian expression system assessed as residual binding level at 1 uM by Kinomescan method relative to control
# [20] = biological target: Transient receptor potential cation channel subfamily M member 6 (Homo sapiens) (UniProt Q9BX84); test: Binding affinity to wild-type human partial length TRPM6 (Q1723 to I1998 residues) expressed in mammalian expression system assessed as residual binding level at 1 uM by Kinomescan method relative to control
# Outline: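 Active site-directed competition binding panel (KinomeScan, 468 kinases). Test compound at 1 μM. Read-out is kinase binding remaining versus DMSO control, expressed as percent of control. Scores above 35% are treated as weak binding.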
# Myotonin-protein kinase (Homo sapiens), sequence (Q09013 whole entry, the tested form may be a part): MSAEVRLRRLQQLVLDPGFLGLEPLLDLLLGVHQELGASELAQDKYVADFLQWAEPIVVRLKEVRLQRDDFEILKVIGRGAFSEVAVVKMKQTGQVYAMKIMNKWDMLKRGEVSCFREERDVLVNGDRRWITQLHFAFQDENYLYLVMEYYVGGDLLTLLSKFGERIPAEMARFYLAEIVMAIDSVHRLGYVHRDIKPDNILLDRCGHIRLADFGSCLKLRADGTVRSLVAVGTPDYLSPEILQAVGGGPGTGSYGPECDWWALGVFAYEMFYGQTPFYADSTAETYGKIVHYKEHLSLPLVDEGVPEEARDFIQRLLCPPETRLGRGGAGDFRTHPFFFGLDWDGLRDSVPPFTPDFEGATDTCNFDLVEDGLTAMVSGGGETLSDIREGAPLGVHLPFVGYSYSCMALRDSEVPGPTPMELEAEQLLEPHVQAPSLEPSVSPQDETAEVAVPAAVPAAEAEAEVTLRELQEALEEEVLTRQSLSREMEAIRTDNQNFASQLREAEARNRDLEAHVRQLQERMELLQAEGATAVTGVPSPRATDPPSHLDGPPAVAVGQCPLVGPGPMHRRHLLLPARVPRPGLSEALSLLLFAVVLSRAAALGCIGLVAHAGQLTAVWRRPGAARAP
# Homeodomain-interacting protein kinase 1 (Homo sapiens), sequence (Q86Z02 whole entry, looked up, the tested form may be a part): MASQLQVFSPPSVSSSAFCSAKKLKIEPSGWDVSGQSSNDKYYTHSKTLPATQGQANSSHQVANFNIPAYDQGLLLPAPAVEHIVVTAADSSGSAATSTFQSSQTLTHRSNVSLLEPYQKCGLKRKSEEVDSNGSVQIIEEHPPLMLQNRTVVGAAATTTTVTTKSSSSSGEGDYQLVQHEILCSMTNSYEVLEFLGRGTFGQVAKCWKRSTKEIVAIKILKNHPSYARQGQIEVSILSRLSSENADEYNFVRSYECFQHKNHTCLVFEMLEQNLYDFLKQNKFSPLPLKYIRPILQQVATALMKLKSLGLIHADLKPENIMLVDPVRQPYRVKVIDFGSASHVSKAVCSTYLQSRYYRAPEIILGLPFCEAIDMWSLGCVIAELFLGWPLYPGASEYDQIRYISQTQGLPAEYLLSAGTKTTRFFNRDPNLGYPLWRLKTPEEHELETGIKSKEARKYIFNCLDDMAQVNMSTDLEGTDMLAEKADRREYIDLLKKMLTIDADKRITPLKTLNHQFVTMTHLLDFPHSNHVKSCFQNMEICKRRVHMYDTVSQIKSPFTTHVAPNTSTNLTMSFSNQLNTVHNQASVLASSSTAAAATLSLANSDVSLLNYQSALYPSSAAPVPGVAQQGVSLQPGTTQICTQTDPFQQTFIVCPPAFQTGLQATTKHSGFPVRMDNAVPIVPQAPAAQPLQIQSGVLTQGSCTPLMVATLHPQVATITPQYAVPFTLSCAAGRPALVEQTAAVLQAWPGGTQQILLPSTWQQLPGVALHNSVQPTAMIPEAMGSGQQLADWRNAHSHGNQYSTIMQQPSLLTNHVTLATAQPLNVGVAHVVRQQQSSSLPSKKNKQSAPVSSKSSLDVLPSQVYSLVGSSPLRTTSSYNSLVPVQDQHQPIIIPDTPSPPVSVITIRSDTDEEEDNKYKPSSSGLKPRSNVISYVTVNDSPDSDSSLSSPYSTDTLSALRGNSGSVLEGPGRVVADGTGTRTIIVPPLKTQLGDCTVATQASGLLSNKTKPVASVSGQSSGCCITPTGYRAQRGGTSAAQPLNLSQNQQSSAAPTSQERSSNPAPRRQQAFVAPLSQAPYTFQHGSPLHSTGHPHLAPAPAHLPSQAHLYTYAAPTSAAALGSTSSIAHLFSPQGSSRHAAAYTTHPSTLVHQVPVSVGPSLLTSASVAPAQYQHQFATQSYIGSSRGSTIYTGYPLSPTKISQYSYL
# Epidermal growth factor receptor (Homo sapiens), sequence (P00533 whole entry, the tested form may be a part): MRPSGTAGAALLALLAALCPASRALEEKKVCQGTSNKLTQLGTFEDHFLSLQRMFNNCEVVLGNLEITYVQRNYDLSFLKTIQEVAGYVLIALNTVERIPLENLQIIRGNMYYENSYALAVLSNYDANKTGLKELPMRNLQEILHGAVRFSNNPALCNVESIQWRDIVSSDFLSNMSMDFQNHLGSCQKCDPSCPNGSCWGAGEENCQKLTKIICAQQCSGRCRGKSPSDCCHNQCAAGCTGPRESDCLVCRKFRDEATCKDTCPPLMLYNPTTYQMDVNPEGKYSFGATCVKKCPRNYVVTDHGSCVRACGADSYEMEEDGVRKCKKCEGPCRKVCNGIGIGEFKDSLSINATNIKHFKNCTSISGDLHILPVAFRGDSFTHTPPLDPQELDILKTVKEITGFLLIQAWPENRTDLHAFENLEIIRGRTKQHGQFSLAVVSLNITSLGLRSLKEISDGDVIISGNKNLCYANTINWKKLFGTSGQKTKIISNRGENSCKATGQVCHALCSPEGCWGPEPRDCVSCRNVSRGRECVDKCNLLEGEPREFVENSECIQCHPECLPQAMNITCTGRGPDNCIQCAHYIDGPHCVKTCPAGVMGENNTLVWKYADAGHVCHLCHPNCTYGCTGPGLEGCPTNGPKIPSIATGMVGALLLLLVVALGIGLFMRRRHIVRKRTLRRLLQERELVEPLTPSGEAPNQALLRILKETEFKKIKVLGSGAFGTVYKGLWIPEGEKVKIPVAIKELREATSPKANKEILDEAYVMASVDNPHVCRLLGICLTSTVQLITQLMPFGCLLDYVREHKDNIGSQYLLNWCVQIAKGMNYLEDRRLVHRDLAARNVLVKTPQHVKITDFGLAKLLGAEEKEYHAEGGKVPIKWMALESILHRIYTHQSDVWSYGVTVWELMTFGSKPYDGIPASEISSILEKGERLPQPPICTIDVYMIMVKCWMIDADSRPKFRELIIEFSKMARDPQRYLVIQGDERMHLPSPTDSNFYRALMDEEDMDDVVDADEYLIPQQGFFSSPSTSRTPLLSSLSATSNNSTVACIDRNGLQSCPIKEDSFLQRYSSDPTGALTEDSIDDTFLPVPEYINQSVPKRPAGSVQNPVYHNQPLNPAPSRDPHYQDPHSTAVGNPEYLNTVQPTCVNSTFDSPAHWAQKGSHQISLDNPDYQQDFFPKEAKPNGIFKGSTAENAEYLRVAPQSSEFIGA
# High affinity nerve growth factor receptor (Homo sapiens), sequence (P04629 33-796 limits assumed): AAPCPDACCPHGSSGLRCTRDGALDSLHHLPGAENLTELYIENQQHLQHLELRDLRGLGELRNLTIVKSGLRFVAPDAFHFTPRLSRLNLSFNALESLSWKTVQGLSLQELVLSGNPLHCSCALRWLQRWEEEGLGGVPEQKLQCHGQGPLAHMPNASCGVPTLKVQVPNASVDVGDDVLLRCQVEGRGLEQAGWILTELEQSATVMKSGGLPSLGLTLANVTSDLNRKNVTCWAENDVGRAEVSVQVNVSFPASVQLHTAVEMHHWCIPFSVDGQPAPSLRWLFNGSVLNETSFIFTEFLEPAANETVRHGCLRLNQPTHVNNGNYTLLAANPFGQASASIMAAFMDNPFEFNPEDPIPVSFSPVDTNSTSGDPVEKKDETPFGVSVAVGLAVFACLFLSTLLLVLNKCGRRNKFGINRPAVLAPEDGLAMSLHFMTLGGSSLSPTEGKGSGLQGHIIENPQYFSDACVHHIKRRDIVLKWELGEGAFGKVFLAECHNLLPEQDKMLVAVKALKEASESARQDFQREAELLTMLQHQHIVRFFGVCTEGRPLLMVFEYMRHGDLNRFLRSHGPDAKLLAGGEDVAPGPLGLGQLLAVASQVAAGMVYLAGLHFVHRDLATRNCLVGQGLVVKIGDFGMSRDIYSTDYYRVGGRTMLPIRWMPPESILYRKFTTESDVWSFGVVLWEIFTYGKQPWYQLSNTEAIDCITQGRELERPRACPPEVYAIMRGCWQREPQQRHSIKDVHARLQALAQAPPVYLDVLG
# Mitogen-activated protein kinase kinase kinase 2 (Homo sapiens), sequence (Q9Y2U5 whole entry, the tested form may be a part): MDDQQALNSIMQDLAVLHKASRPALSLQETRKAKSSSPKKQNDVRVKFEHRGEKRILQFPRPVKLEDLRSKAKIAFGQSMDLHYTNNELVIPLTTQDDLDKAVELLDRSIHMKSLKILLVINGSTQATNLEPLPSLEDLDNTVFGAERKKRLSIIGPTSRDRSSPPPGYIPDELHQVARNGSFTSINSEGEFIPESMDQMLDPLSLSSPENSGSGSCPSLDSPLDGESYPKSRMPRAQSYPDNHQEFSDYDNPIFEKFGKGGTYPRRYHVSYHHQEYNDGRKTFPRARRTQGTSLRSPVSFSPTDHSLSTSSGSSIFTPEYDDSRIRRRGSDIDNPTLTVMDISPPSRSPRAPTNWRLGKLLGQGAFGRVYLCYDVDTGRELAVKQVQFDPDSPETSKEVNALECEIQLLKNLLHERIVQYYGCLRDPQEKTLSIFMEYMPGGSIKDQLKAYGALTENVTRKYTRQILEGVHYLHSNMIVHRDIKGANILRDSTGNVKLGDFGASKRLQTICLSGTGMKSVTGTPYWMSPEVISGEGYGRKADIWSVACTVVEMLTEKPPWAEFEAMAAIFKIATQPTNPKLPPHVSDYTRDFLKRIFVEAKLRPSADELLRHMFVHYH
# Serine/threonine-protein kinase PLK3 (Homo sapiens), sequence (Q9H4B4 whole entry, looked up, the tested form may be a part): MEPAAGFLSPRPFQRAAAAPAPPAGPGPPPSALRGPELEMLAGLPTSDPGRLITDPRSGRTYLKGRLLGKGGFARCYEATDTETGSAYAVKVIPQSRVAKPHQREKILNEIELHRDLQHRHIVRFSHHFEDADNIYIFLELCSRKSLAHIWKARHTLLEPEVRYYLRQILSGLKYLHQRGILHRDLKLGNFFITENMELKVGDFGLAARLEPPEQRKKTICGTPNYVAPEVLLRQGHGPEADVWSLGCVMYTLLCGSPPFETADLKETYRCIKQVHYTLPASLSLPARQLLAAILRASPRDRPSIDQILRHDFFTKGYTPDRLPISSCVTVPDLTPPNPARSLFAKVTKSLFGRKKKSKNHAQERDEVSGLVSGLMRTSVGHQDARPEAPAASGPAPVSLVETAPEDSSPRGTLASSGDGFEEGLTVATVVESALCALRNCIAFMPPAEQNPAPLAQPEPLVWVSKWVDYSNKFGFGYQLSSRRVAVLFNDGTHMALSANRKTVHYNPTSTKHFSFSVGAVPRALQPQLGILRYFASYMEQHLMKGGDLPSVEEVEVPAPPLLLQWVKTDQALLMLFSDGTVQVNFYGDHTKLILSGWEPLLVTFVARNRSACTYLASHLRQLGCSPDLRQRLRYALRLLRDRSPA
compound,measurement,setting,value
C=CC(=O)Nc1ccccc1Nc1nc(Nc2ccc(N3CCN(C)CC3)cc2)ncc1C(=O)Nc1c(C)cccc1Cl,inhibition,[1],inactive
same,Activity,[2],100%
same,Activity,[3],100%
same,Activity,[4],68%
same,Activity,[5],100%
same,Activity,[6],100%
same,Activity,[7],100%
same,Activity,[8],80%
same,Activity,[9],100%
same,Activity,[10],100%
same,Activity,[11],5.1%
same,Activity,[12],100%
same,Activity,[13],100%
same,Activity,[14],41%
same,Activity,[15],94%
same,Activity,[16],76%
same,Activity,[17],100%
same,Activity,[18],86%
same,Activity,[19],100%
same,Activity,[20],81%
